Experimental data: ChEMBL document CHEMBL1138845, “Design of non-nucleoside inhibitors of HIV-1 reverse transcriptase with improved drug resistance properties. 2” (J Med Chem, 2004)
pIC50: −log10 of the molar value.

The compounds below were run on HeLa (assay: Inhibitory concentration against human immunodeficiency virus type 1 (with K103N/G190A resistant mutation) was determined in HeLa-CD4 MAGI assay).
Assay type: functional, cell-based
Method in brief: (§1)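 Tested against a panel of recombinant, isogenic HIV-1 viruses, wild type and NNRTI-resistant strains carrying engineered single or double RT mutations. The readout was IC50.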

Row | SMILES | pIC50
1 | CCc1c(O)nc2ccc(F)cc2c1OC#CC1CC1 | 7.17
2 | CCCc1c(O)nc2ccc(C#N)cc2c1OC1CCCC1 | < 5.70
3 | CCCc1c(O)nc2cc(OC)ccc2c1OCC1CCC1 | < 5.70
4 | N#Cc1c(O)nc2ccccc2c1OCC1CCC1 | < 5.70
5 | CCCc1c(O)nc2ccc(F)cc2c1OC1CCCC1 | < 5.70
6 | CCc1c(O)nc2ccc(Cl)cc2c1OC1CCCC1 | 6.19
7 | CCCc1c(O)nc2ccc(C)cc2c1OC1CCCC1 | < 5.70

What follows are compounds tested on HeLa (assay: Inhibitory concentration against human immunodeficiency virus type 1 (with K103N/V108I resistant mutation) was determined in HeLa-CD4 MAGI assay).
Assay type: functional, cell-based
Method in brief: as §1

Row | SMILES | pIC50
8 | CCc1c(O)nc2ccc(F)cc2c1OC#CC1CC1 | 6.62
9 | CCCc1c(O)nc2ccc(C#N)cc2c1OC1CCCC1 | < 5.70
10 | CCCc1c(O)nc2cc(OC)ccc2c1OCC1CCC1 | < 5.70
11 | N#Cc1c(O)nc2ccccc2c1OCC1CCC1 | < 5.70
12 | CCCc1c(O)nc2ccc(F)cc2c1OC1CCCC1 | < 5.70
13 | CCc1c(O)nc2ccc(Cl)cc2c1OC1CCCC1 | < 5.70
14 | CCCc1c(O)nc2ccc(C)cc2c1OC1CCCC1 | < 5.70

These compounds were tested on HeLa (assay: Inhibitory concentration against human immunodeficiency virus type 1 (with K103N/Y181C resistant mutation) was determined in HeLa-CD4 MAGI assay).
Assay type: functional, cell-based
Method in brief: as §1

Row | SMILES | pIC50
15 | CCc1c(O)nc2ccc(F)cc2c1OC#CC1CC1 | 6.52
16 | CCCc1c(O)nc2ccc(C#N)cc2c1OC1CCCC1 | < 5.70
17 | CCCc1c(O)nc2cc(OC)ccc2c1OCC1CCC1 | < 5.70
18 | N#Cc1c(O)nc2ccccc2c1OCC1CCC1 | < 5.70
19 | CCCc1c(O)nc2ccc(F)cc2c1OC1CCCC1 | < 5.70
20 | CCc1c(O)nc2ccc(Cl)cc2c1OC1CCCC1 | < 5.70
21 | CCCc1c(O)nc2ccc(C)cc2c1OC1CCCC1 | < 5.70

These compounds were tested on HeLa (assay: Inhibitory concentration against human immunodeficiency virus type 1 (with V106A/Y181C resistant mutation) was determined in HeLa-CD4 MAGI assay).
Assay type: functional, cell-based
Method in brief: as §1

Row | SMILES | pIC50
22 | CCc1c(O)nc2ccc(F)cc2c1OC#CC1CC1 | 6.64
23 | CCCc1c(O)nc2ccc(C#N)cc2c1OC1CCCC1 | < 5.70
24 | CCCc1c(O)nc2cc(OC)ccc2c1OCC1CCC1 | < 5.70
25 | N#Cc1c(O)nc2ccccc2c1OCC1CCC1 | < 5.70
26 | CCCc1c(O)nc2ccc(F)cc2c1OC1CCCC1 | < 5.70
27 | CCc1c(O)nc2ccc(Cl)cc2c1OC1CCCC1 | ~6.00
28 | CCCc1c(O)nc2ccc(C)cc2c1OC1CCCC1 | < 5.70

These compounds were tested on HeLa (assay: Inhibitory concentration against human immunodeficiency virus type 1 (with V108I/Y181C resistant mutation) was determined in HeLa-CD4 MAGI assay).
Assay type: functional, cell-based
Method in brief: as §1

Row | SMILES | pIC50
29 | CCc1c(O)nc2ccc(F)cc2c1OC#CC1CC1 | 6.89
30 | CCCc1c(O)nc2ccc(C#N)cc2c1OC1CCCC1 | < 5.70
31 | CCCc1c(O)nc2cc(OC)ccc2c1OCC1CCC1 | < 5.70
32 | N#Cc1c(O)nc2ccccc2c1OCC1CCC1 | < 5.70
33 | CCCc1c(O)nc2ccc(F)cc2c1OC1CCCC1 | < 5.70
34 | CCc1c(O)nc2ccc(Cl)cc2c1OC1CCCC1 | 6.11
35 | CCCc1c(O)nc2ccc(C)cc2c1OC1CCCC1 | < 5.70

The compounds below were run on MT4 (assay: Ratio of cytotoxic concentration to that of inhibitory concentration as selectivity index was determined by MT-4 assay).
Assay type: functional, Homo sapiens
Method in brief: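 Index is the IC50 in uninfected MT4 cells divided by the antiviral IC50 in MT4 cells infected with wild-type HIV-1 or the nevirapine-resistant strain carrying RT mutation Y181C.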

Row | SMILES | Ratio
36 | CCc1c(O)nc2ccc(F)cc2c1OC#CC1CC1 | >8000
37 | CCCc1c(O)nc2ccc(C#N)cc2c1OC1CCCC1 | >40000
38 | CCCc1c(O)nc2cc(OC)ccc2c1OCC1CCC1 | >8000
39 | N#Cc1c(O)nc2ccccc2c1OCC1CCC1 | >8000
40 | CCCc1c(O)nc2ccc(F)cc2c1OC1CCCC1 | >40000
41 | CCc1c(O)nc2ccc(Cl)cc2c1OC1CCCC1 | >40000
42 | CCCc1c(O)nc2ccc(C)cc2c1OC1CCCC1 | >40000

The compounds below were run on MT4 (assay: Inhibitory concentration against wild type human immunodeficiency virus type 1 was determined by MT-4 assay).
Assay type: functional, cell-based

Row | SMILES | pIC50
43 | CCc1c(O)nc2ccc(F)cc2c1OC#CC1CC1 | 7.60
44 | CCCc1c(O)nc2ccc(C#N)cc2c1OC1CCCC1 | 6.92
45 | CCCc1c(O)nc2cc(OC)ccc2c1OCC1CCC1 | < 5.10
46 | N#Cc1c(O)nc2ccccc2c1OCC1CCC1 | < 5.10
47 | CCCc1c(O)nc2ccc(F)cc2c1OC1CCCC1 | 6.82
48 | CCc1c(O)nc2ccc(Cl)cc2c1OC1CCCC1 | 7.11
49 | CCCc1c(O)nc2ccc(C)cc2c1OC1CCCC1 | 6.01

The compounds below were run on Human immunodeficiency virus 1 (assay: Inhibitory concentration against wild type human immunodeficiency virus type 1 was determined by recombinant virus assay).
Assay type: functional, organism-based
Method in brief: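 Isogenic recombinant HIV-1 carrying wild-type RT, tested in parallel with a panel of NNRTI-resistant RT mutants built on the same background; activity reported as IC50.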

Row | SMILES | pIC50
50 | CCc1c(O)nc2ccc(F)cc2c1OC#CC1CC1 | 7.60
51 | CCCc1c(O)nc2ccc(C#N)cc2c1OC1CCCC1 | 7.19
52 | CCCc1c(O)nc2cc(OC)ccc2c1OCC1CCC1 | < 5.70
53 | N#Cc1c(O)nc2ccccc2c1OCC1CCC1 | < 5.70
54 | CCCc1c(O)nc2ccc(F)cc2c1OC1CCCC1 | 6.82
55 | CCc1c(O)nc2ccc(Cl)cc2c1OC1CCCC1 | 7.14
56 | CCCc1c(O)nc2ccc(C)cc2c1OC1CCCC1 | 6.40

These compounds were tested on MT4 (assay: Inhibitory concentration against nevirapine resistant strain (with Y181C mutation in HIV-1 RT gene) of human immunodeficiency virus type 1 was determined by MT-4 assay).
Assay type: functional, cell-based

Row | SMILES | pIC50
57 | CCc1c(O)nc2ccc(F)cc2c1OC#CC1CC1 | 7.82
58 | CCCc1c(O)nc2ccc(C#N)cc2c1OC1CCCC1 | 5.70
59 | CCCc1c(O)nc2cc(OC)ccc2c1OCC1CCC1 | < 5.10
60 | N#Cc1c(O)nc2ccccc2c1OCC1CCC1 | < 5.10
61 | CCCc1c(O)nc2ccc(F)cc2c1OC1CCCC1 | 5.89
62 | CCc1c(O)nc2ccc(Cl)cc2c1OC1CCCC1 | 5.99
63 | CCCc1c(O)nc2ccc(C)cc2c1OC1CCCC1 | 5.19

Each compound was assayed on HeLa (assay: Inhibitory concentration against human immunodeficiency virus type 1 (with G190A resistant mutation) was determined in HeLa-CD4 MAGI assay).
Assay type: functional, cell-based
Method in brief: as §1

Row | SMILES | pIC50
64 | CCc1c(O)nc2ccc(F)cc2c1OC#CC1CC1 | 8.22
65 | CCCc1c(O)nc2ccc(C#N)cc2c1OC1CCCC1 | 9.00
66 | CCCc1c(O)nc2cc(OC)ccc2c1OCC1CCC1 | < 5.70
67 | N#Cc1c(O)nc2ccccc2c1OCC1CCC1 | < 5.70
68 | CCCc1c(O)nc2ccc(F)cc2c1OC1CCCC1 | 6.43
69 | CCc1c(O)nc2ccc(Cl)cc2c1OC1CCCC1 | 7.92
70 | CCCc1c(O)nc2ccc(C)cc2c1OC1CCCC1 | 6.82

The compounds below were run on HeLa (assay: Inhibitory concentration against human immunodeficiency virus type 1 (with K103N resistant mutation) was determined in HeLa-CD4 MAGI assay).
Assay type: functional, cell-based
Method in brief: as §1

Row | SMILES | pIC50
71 | CCc1c(O)nc2ccc(F)cc2c1OC#CC1CC1 | 6.38
72 | CCCc1c(O)nc2ccc(C#N)cc2c1OC1CCCC1 | < 5.70
73 | CCCc1c(O)nc2cc(OC)ccc2c1OCC1CCC1 | < 5.70
74 | N#Cc1c(O)nc2ccccc2c1OCC1CCC1 | < 5.70
75 | CCCc1c(O)nc2ccc(F)cc2c1OC1CCCC1 | < 5.70
76 | CCc1c(O)nc2ccc(Cl)cc2c1OC1CCCC1 | < 5.70
77 | CCCc1c(O)nc2ccc(C)cc2c1OC1CCCC1 | < 5.70

Each compound was assayed on HeLa (assay: Inhibitory concentration against human immunodeficiency virus type 1 (with V106A resistant mutation) was determined in HeLa-CD4 MAGI assay).
Assay type: functional, cell-based
Method in brief: as §1

Row | SMILES | pIC50
78 | CCc1c(O)nc2ccc(F)cc2c1OC#CC1CC1 | 6.47
79 | CCCc1c(O)nc2ccc(C#N)cc2c1OC1CCCC1 | 5.89
80 | CCCc1c(O)nc2cc(OC)ccc2c1OCC1CCC1 | < 5.70
81 | N#Cc1c(O)nc2ccccc2c1OCC1CCC1 | < 5.70
82 | CCCc1c(O)nc2ccc(F)cc2c1OC1CCCC1 | < 5.70
83 | CCc1c(O)nc2ccc(Cl)cc2c1OC1CCCC1 | < 5.70
84 | CCCc1c(O)nc2ccc(C)cc2c1OC1CCCC1 | < 5.70

Each compound was assayed on HeLa (assay: Inhibitory concentration against human immunodeficiency virus type 1 (with V108I resistant mutation) was determined in HeLa-CD4 MAGI assay).
Assay type: functional, cell-based
Method in brief: as §1

Row | SMILES | pIC50
85 | CCc1c(O)nc2ccc(F)cc2c1OC#CC1CC1 | 7.22
86 | CCCc1c(O)nc2ccc(C#N)cc2c1OC1CCCC1 | 6.62
87 | CCCc1c(O)nc2cc(OC)ccc2c1OCC1CCC1 | < 5.70
88 | N#Cc1c(O)nc2ccccc2c1OCC1CCC1 | < 5.70
89 | CCCc1c(O)nc2ccc(F)cc2c1OC1CCCC1 | 6.46
90 | CCc1c(O)nc2ccc(Cl)cc2c1OC1CCCC1 | 6.59
91 | CCCc1c(O)nc2ccc(C)cc2c1OC1CCCC1 | 6.15

These compounds were tested on HeLa (assay: Inhibitory concentration against human immunodeficiency virus type 1 (with Y181C resistant mutation) was determined in HeLa-CD4 MAGI assay).
Assay type: functional, cell-based
Method in brief: as §1

Row | SMILES | pIC50
92 | CCc1c(O)nc2ccc(F)cc2c1OC#CC1CC1 | 7.62
93 | CCCc1c(O)nc2ccc(C#N)cc2c1OC1CCCC1 | 5.77
94 | CCCc1c(O)nc2cc(OC)ccc2c1OCC1CCC1 | < 5.70
95 | N#Cc1c(O)nc2ccccc2c1OCC1CCC1 | < 5.70
96 | CCCc1c(O)nc2ccc(F)cc2c1OC1CCCC1 | 5.74
97 | CCc1c(O)nc2ccc(Cl)cc2c1OC1CCCC1 | 8.22
98 | CCCc1c(O)nc2ccc(C)cc2c1OC1CCCC1 | 6.39

What follows are compounds tested on HeLa (assay: Inhibitory concentration against human immunodeficiency virus type 1 (with Y188C resistant mutation) was determined in HeLa-CD4 MAGI assay).
Assay type: functional, cell-based
Method in brief: as §1

Row | SMILES | pIC50
99 | CCc1c(O)nc2ccc(F)cc2c1OC#CC1CC1 | 7.00
100 | CCCc1c(O)nc2ccc(C#N)cc2c1OC1CCCC1 | 7.28
101 | CCCc1c(O)nc2cc(OC)ccc2c1OCC1CCC1 | < 5.70
102 | N#Cc1c(O)nc2ccccc2c1OCC1CCC1 | < 5.70
103 | CCCc1c(O)nc2ccc(F)cc2c1OC1CCCC1 | 7.38
104 | CCc1c(O)nc2ccc(Cl)cc2c1OC1CCCC1 | 7.27
105 | CCCc1c(O)nc2ccc(C)cc2c1OC1CCCC1 | 6.62
